This note sets out measurements from ChEMBL document CHEMBL4706681, “New 2-Pyrazoline and Hydrazone Derivatives as Potent and Selective Monoamine Oxidase A Inhibitors” (J Med Chem, 2021).

The subject of series [1] is Mus musculus. The series is described as follows: Antidepressant-like activity in CD1 mouse assessed as reduction in immobility time at 20 mg/kg, po administered via gavage as single dose measured after 1 hr by Porsolt-forced swim test. It counts as functional, organism-based.
Series [2] can be described thus: Ex vivo inhibition of MAOA in CD1 mouse brain homogenates assessed as MAOA level at 20 mg/kg, po administered administered as single acute dose via gavage and measured after 1 hr by monoamine oxidase assay (reference value: 0.40 +/- 0.012 nmol/min/mg). The series is classed as functional.
The nature of series [3]: Ex vivo inhibition of MAOA in CD1 mouse brain homogenates assessed as dopamine levels at 20 mg/kg, po administered as single acute dose via gavage and measured after 1 hr by ELISA kit method (reference value: 7.08 +/- 0.58 ug/g). The series is classed as functional.
Series [4] can be described thus: Ex vivo inhibition of MAOA in CD1 mouse brain homogenates assessed as inhibition of 5-HT deamination by measuring 5-HIAA metabolite levels at 20 mg/kg, po administered as single acute dose via gavage and measured after 1 hr by HPLC analysis (reference value: 0.28 +/- 0.011 ug/g). The series is classed as functional.
Series [5] has as its target T1, Amine oxidase [flavin-containing] B (Homo sapiens, UniProt P27338).
T1 sequence (P27338 whole entry): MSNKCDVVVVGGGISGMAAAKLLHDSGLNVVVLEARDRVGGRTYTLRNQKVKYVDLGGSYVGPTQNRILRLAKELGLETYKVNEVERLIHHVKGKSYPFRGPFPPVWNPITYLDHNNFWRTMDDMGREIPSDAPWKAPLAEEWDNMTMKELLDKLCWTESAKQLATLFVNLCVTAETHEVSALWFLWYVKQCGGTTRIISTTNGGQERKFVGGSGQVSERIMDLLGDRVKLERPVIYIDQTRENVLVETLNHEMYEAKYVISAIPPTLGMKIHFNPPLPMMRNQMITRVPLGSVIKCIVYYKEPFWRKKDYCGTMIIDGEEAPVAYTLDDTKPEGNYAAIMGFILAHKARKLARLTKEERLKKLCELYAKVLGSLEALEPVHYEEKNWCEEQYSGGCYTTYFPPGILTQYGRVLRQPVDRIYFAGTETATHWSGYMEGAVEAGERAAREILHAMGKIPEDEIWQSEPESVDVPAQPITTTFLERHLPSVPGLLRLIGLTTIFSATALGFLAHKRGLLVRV
The series is described as follows: Inhibition of recombinant human MAO-B expressed in baculovirus infected BTI insect cells using p-tyramine as substrate incubated for 30 mins by Amplex red reagent based fluorescence analysis. The series is classed as cell-based.

Series [6] can be described thus: Selectivity index, ratio of Ki for inhibition of recombinant human MAO-A to Ki for inhibition of recombinant human MAO-B using p-tyramine as substrate.
For series [7], the system named is Mus musculus. The series is described as follows: Antidepressant-like activity in CD1 mouse assessed as reduction in immobility time at 30 mg/kg, po administered via gavage for 7 days and measured 1 h post last dose by Porsolt-forced swim test. It counts as functional, organism-based. To be noted: time 7.0 day. The procedure, abridged:
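Male albino CD-1 mice (20–25 g), 12 h light/dark, food and water ad libitum. Dosed by oral gavage once daily for 7 days in 200 μL 0.5% CMC; vehicle-only controls. […] Forced swim test run 1 h after the last dose. Immobility scored every 60 s over 6 min; n = 8–12.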

Series [8] is described as follows: Ex vivo inhibition of MAOA in CD1 mouse brain homogenates assessed as MAOA level at 30 mg/kg, po administered as single acute dose via gavage and measured after 1 hr by monoamine oxidase assay (reference value: 0.40 +/- 0.012 nmol/min/mg). It counts as functional.
Series [9] in a line: Ex vivo inhibition of MAOA in CD1 mouse brain homogenates assessed as 5-HT levels at 30 mg/kg, po administered as single acute dose via gavage and measured after 1 hr by ELISA kit method (reference value: 0.80 +/- 0.006 ug/g). The series is classed as functional.
Series [10] can be described thus: Ex vivo inhibition of MAOA in CD1 mouse brain homogenates assessed as dopamine levels at 30 mg/kg, po administered as single acute dose via gavage and measured after 1 hr by ELISA kit method (reference value: 7.08 +/- 0.58 ug/g). The series is classed as functional. For orientation: An ELISA detects its analyte on a solid surface through an enzyme-linked reagent.

A short description of series [11]: Effect on locomotor activity in CD1 mouse assessed as total distance traveled at 30 mg/kg, po administered via gavage for 7 days by open field test. The series is classed as ADME, organism-based. To be noted: in vivo, 168 h, time 7 day. The procedure, abridged:
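Each mouse placed in the centre of a 50 × 50 × 30 cm black box and video-tracked; total distance travelled over 5 min; n = 8–10.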

The source made the active and inactive calls. The calls are words filed in the database; no cut-off is given here.

With `O=C(NCCN1CCOCC1)c1ccc(Cl)cc1` [MOCLOBEMIDE], the result with Mus musculus [1] was Active. The values for the Activity in series [2], in [3] and in series [4] were 0.35 nmol/min/mg, 7.1 µg/g and 0.32 µg/g, respectively.

In general, Ki refers to a measure of affinity in units of concentration, obtained from inhibition or displacement. As to `COc1ccc(C2=NN(C(=O)Cn3c(=O)oc4ccc(C)cc43)C(c3cccc(OC)c3OC)C2)cc1` (stereo unspecified), in series [5], the Ki came out at 655 µM. Moreover, in [6], the Ratio Ki was 1.37 10^-5No_unit. The outcome with Mus musculus [7] was Active. Further, the Activity in series [8] is 0.23 nmol/min/mg; in series [9], 1.1 µg/g; in series [10] it was 7.13 µg/g; in [11] it was “Non-Toxic”.
